Assay results from PMC6166782 (Science signaling, 2018).
Like-named read-outs stand apart in the source and are kept apart here.

Experiments:
pHsp72 [1] = biological target: T1, pHsp72 (Homo sapiens, UniProt P0DMV8, T66S); test: Isothermal titration calorimetry, nucleotide binding to pHsp72; details: ITC; ratio of Kd
Target sequence in this assay (P0DMV8 2-641 T66S): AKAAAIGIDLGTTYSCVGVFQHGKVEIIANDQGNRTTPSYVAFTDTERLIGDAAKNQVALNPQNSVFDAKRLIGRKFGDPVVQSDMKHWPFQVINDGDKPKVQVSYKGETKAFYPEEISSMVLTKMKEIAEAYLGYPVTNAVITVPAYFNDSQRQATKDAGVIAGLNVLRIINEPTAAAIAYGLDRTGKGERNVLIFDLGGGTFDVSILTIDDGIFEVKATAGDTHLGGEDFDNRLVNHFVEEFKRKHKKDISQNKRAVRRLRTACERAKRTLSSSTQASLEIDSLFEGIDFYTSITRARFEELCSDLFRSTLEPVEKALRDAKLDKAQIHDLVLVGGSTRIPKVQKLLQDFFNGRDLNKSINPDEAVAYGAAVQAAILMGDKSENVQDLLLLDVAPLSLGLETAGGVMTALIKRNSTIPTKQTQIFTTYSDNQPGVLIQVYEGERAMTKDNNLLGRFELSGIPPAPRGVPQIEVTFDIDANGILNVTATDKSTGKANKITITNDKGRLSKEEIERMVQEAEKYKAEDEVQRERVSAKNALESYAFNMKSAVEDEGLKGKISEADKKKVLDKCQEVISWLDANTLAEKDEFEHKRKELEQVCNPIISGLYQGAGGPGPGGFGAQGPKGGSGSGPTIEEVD

[2] = system: spindle poles, HeLa cells; test: FRAP of GFP-Hsp72 at spindle poles; format: cell-based; details: one spindle pole bleached; average of 4-5 cells from 2 experiments
spindle assembly = details: ref [9]; cited from earlier work
unphosphorylated Hsp72 [3] = biological target: T2, unphosphorylated Hsp72 (Homo sapiens, UniProt P0DMV8); test: Fluorescence polarization peptide binding, unphosphorylated Hsp72
Outline: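 Unphosphorylated Hsp72 serially diluted in Buffer A (pH 7.5, 10 mM MgCl₂). ADP state: 125 μM ADP plus 20 nM F-NR, several hours at room temperature to equilibrium. ATP state: 2 mM ATP for 2 min, then 20 nM F-NR, read after 10 min. FP at 25°C, ex 490/em 535 nm. Kd from one-site nonlinear fit; ATP Kd divided by ADP Kd.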
Target sequence in this assay (P0DMV8 whole entry): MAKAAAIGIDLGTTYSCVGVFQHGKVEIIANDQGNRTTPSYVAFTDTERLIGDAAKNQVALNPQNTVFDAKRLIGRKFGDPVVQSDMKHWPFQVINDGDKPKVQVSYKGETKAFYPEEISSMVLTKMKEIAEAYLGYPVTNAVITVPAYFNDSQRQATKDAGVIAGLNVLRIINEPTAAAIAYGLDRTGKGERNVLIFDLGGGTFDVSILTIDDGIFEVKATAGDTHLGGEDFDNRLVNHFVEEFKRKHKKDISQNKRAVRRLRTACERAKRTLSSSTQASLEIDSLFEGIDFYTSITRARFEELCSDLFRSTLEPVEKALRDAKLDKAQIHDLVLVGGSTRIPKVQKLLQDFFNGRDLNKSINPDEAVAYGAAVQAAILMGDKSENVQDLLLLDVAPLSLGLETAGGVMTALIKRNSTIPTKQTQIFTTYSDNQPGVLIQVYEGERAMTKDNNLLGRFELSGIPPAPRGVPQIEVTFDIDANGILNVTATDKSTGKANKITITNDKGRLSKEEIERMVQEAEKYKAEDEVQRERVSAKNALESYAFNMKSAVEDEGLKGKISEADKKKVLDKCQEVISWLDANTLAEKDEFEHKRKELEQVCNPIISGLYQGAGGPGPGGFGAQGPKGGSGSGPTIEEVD

unphosphorylated Hsp72 [4] = biological target: T2, unphosphorylated Hsp72; test: ATP mediated substrate release assay, unphosphorylated Hsp72; format: biochemical; details: 100 μM VER-155008, 2 mM ATP; Fig. S7, C to E
Outline: (§1)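 Full-length Hsp72 (unphosphorylated, or pSer66 genetically encoded in E. coli) at 50 μM was equilibrated at room temperature for several hours with 20 nM F-NR or F-ALLQ peptide and 125 μM ADP in Buffer A (Hepes-KOH pH 7.5, 10 mM MgCl₂, 2 mM DTT). ATP was added to 2 mM final, with 100 μM VER-155008 included. FP (ex 490/em 535 nm, 25°C) was read before ATP, then every 30 s for 4000 s.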
Target sequence in this assay (P0DMV8 2-641): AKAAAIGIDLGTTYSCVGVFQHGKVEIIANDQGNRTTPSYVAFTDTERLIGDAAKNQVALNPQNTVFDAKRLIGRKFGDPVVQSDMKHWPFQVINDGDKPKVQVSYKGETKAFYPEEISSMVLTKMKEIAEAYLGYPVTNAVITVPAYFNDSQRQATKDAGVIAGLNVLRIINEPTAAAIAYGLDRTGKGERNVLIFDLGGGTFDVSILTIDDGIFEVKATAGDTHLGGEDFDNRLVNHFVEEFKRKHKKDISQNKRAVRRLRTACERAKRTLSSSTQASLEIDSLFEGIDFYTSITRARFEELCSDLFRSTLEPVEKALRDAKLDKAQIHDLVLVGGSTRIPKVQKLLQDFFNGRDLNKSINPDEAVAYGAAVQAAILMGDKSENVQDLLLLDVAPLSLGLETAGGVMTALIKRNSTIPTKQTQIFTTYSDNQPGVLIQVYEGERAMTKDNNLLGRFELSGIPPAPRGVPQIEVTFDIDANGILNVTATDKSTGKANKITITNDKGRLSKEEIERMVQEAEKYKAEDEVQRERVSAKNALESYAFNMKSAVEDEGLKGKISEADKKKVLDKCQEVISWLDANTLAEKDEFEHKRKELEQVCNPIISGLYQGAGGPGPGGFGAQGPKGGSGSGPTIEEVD

pHsp72 [5] = biological target: T1, pHsp72; test: ATP mediated substrate release assay, pHsp72; format: biochemical; details: 100 μM VER-155008, 2 mM ATP; Fig. S7, C to E; protein form not given
Outline: as §1
Target sequence in this assay (P0DMV8 2-641 T66S): as the sequence (P0DMV8 2-641 T66S) above

unphosphorylated Hsp72 [6] = biological target: T2, unphosphorylated Hsp72; test: Kinetics of substrate peptide release, unphosphorylated Hsp72; format: biochemical; details: pH 7.5, read-out: koff, excess of unlabeled peptide (ADP state)
Outline: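 Hsp72 (50 μM) preloaded at room temperature with F-NR in 125 μM ADP, Buffer A (25 mM Hepes-KOH pH 7.5, 150 mM KCl, 10 mM MgCl₂, 2 mM DTT). ADP state: 40 nM F-NR, >5 h, then chased with 150 μM unlabelled NR. ATP state: 20 nM F-NR, then 2 mM ATP plus 150 μM unlabelled peptide. FP read over time at 25°C; koff fitted. Mean ± SEM, four (ADP) or five (ATP) runs.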
Target sequence in this assay (P0DMV8 whole entry): as the sequence (P0DMV8 whole entry) above

pHsp72 [7] = biological target: T1, pHsp72; test: Kinetics of substrate peptide release, pHsp72; format: biochemical; details: pH 7.5, read-out: koff, excess of unlabeled peptide (ADP state)
Outline: (§2)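 50 μM Hsp72 (pS66 or unphosphorylated) was pre-equilibrated at room temperature with F-NR and 125 μM ADP in Hepes–KOH pH 7.5 buffer with 10 mM MgCl₂. ADP state: 40 nM F-NR for over 5 h, then 150 μM unlabelled NR. ATP state: 20 nM F-NR, then 2 mM ATP plus 150 μM unlabelled peptide, read every 30 s for 4000 s (mean ± SEM, five assays). FP at 25°C; koff was fitted.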
Target sequence in this assay (P0DMV8 whole entry T66S): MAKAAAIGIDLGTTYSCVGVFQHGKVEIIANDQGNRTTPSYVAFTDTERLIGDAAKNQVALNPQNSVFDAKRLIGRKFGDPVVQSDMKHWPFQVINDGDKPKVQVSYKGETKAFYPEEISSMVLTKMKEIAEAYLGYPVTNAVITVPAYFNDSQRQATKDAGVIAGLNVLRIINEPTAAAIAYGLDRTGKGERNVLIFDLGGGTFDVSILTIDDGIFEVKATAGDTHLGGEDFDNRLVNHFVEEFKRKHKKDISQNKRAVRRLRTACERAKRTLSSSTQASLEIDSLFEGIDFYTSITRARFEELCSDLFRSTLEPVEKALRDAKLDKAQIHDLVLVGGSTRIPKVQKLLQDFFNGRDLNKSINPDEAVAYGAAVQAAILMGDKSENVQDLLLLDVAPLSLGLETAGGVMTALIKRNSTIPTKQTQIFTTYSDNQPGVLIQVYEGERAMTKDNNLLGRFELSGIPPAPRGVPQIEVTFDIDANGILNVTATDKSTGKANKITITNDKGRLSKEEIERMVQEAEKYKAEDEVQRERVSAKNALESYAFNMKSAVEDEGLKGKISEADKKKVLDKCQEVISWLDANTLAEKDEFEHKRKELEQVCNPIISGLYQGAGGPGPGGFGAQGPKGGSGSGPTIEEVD

unphosphorylated Hsp72 [8] = biological target: T2, unphosphorylated Hsp72; test: Peptide release kinetics in the presence of Hsp110, unphosphorylated Hsp72; format: biochemical; details: read-out: koff, ATP, excess of unlabeled peptide, Hsp110
Outline: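 Unphosphorylated Hsp72 (50 μM) equilibrated for several hours at room temperature with 20 nM F-NR and 125 μM ADP in Buffer A (pH 7.5, 150 mM KCl, 10 mM MgCl₂). Release triggered by 2 mM ATP (final) with 150 μM unlabelled peptide and 125 μM His-tagged, E. coli-expressed Hsp110. FP (ex 490/em 535 nm, 25°C) every 30 s for 4000 s; koff fitted. Mean ± SEM, six experiments.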
Target sequence in this assay (P0DMV8 whole entry): as the sequence (P0DMV8 whole entry) above

pHsp72 [9] = biological target: T1, pHsp72; test: Peptide release kinetics in the presence of Hsp110, pHsp72; format: biochemical; details: read-out: koff, ATP, excess of unlabeled peptide, Hsp110
Outline: (§3)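 50 μM pS66 or unphosphorylated Hsp72 was equilibrated for several hours at room temperature with 20 nM F-NR and 125 μM ADP in Hepes–KOH pH 7.5 buffer (10 mM MgCl₂, 2 mM DTT). ATP was then added to 2 mM final, with 150 μM unlabelled peptide and 125 μM Hsp110. FP (ex 490/em 535 nm, 25°C) was read every 30 s for 4000 s. koff given as mean ± SEM of six experiments.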
Target sequence in this assay (P0DMV8 whole entry T66S): as the sequence (P0DMV8 whole entry T66S) above

mitotic spindle = details: ref [9]; cited from earlier work
pHsp72 [10] = test: Kinetics of substrate peptide release, pHsp72; format: biochemical
Outline: as §2

pHsp72 [11] = test: Peptide release kinetics in the presence of Hsp110, pHsp72; format: biochemical; details: ATP, Hsp110 and unlabeled substrate peptide
Outline: as §3

[12] = biological target: fluorescein-labeled NR peptide (F-NR); test: fluorescence polarisation
[13] = biological target: fluorescein-labeled NR peptide (F-NR); test: fluorescence polarisation; remark: listed apart in the source

Sequence of Heat shock protein 72 (Hsp72), unphosphorylated, full-length (P0DMV8 whole entry): as the sequence (P0DMV8 whole entry) above

Compound: Nc1ncnc2c1ncn2[C@@H]1O[C@H](COP(=O)(O)OP(=O)(O)OP(=O)(O)O)[C@@H](O)[C@H]1O [ATP, adenosine triphosphate]
- fold tighter nucleotide binding, pHsp72 vs unphosphorylated Hsp72 (pHsp72 [1]): twice as tightly

Compound: T66E
- FRAP recovery [2]: very little recovery
- effect on spindle assembly (spindle assembly): can rescue the defects in spindle assembly due to NEK6 depletion

Compound: Nc1ncnc2c1ncn2[C@@H]1O[C@H](COP(=O)(O)OP(=O)(O)O)[C@@H](O)[C@H]1O [ADP, adenosine diphosphate]
- fold tighter nucleotide binding, pHsp72 vs unphosphorylated Hsp72 (pHsp72 [1]): ten times more tightly

Compound: N#Cc1ccc(COC[C@H]2O[C@@H](n3c(NCc4ccc(Cl)c(Cl)c4)nc4c(N)ncnc43)[C@H](O)[C@@H]2O)cc1 [VER-155008]
- effect on binding of peptide substrate (unphosphorylated Hsp72 [3]; 100 μM VER-155008, DMSO control, Fig. S7, form of Hsp72 not stated): did not affect the binding of peptide substrate
- fold reduction of ATP substrate release rate (unphosphorylated Hsp72 [4]): ~ 8.6 fold
- increase of ATP-mediated rate of release of substrate peptide (pHsp72 [5]): ~ 2.6
- effect on spindle assembly (spindle assembly): disrupted spindle assembly

Compound: CC(C)C[C@H](NC(=O)[C@H](CCCNC(=N)N)NC(=O)[C@H](CC(N)=O)NC(=O)c1ccc2c(c1)C(=O)OC21c2ccc(O)cc2Oc2cc(O)ccc21)C(=O)N[C@@H](CC(C)C)C(=O)N[C@@H](CC(C)C)C(=O)N[C@H](C(=O)NCC(=O)O)[C@@H](C)O [F-NR]
- factor by which ATP weakened peptide interaction vs ADP (unphosphorylated Hsp72 [3]; unphosphorylated Hsp72, ATP vs ADP, ratio of Kd): 40
- koff (unphosphorylated Hsp72 [6]): 0.00123 ± 4e-05 s⁻¹
- koff (pHsp72 [7]): 0.00079 ± 3e-05 s⁻¹
- koff (unphosphorylated Hsp72 [8]): 0.0673 ± 0.0077 s⁻¹
- koff (pHsp72 [9]): 0.0252 ± 0.0017 s⁻¹

Compound: T66A
- localization to the spindle (mitotic spindle): did not localize to the spindle
- effect on spindle assembly (spindle assembly): causes defects in spindle assembly

Compound: pHsp72: full-length Hsp72 with incorporation of pSer^66
- times slower peptide release rate, pHsp72 vs unphosphorylated (pHsp72 [10]; ADP state): ~ 1.5 times
- times slower peptide release rate, pHsp72 vs unphosphorylated (pHsp72 [10]; ATP state): ~ 8 times
- fold slower peptide release rate, pHsp72 vs Hsp72, in presence of Hsp110 (pHsp72 [11]): ~ 2.7 fold

Compound: Nc1ncnc2c1ncn2[C@@H]1O[C@H](COP(=O)(O)OP(=O)(O)NP(=O)(O)O)[C@@H](O)[C@H]1O [AMP-PNP, adenylyl-imidodiphosphate]
- fold tighter nucleotide binding, pHsp72 vs unphosphorylated Hsp72 (pHsp72 [1]): 3.6 fold

Compound: pSer^66-Hsp72 (pHsp72), full-length, with genetically encoded phosphoserine at position 66 (from UniProt P0DMV8 1-641) (natural protein)
- Kd [12]: 27.6 µM

Compound: Heat shock protein 72 (Hsp72), unphosphorylated, full-length (from UniProt P0DMV8 1-641) (natural protein)
- Kd [12]: 157 µM
- Kd [13]: 3.95 µM
